Measurements pooled from the literature.
Compare with care: the assays were run in different laboratories.
Target: Receptor tyrosine-protein kinase erbB-2 (ERBB2, Homo sapiens, UniProt P04626)

SMILES | test | setting | remaining binding [%]
C[C@@H]1CN(c2ccc3ncc(-c4ccc5[nH]nc(C6CC6)c5c4)n3n2)C[C@H](C)O1 | binding, competition with immobilised ligand | 50 nM | 87
O=C(Nc1c[nH]nc1C(=O)NC1CCNCC1)c1cc(F)cc(F)c1 | binding, competition with immobilised ligand | 1 µM | 69
C[C@@H](c1ccc(-n2cnc3c(N)ncnc32)cc1)N1CCc2nn(C)c(Cc3ccccc3)c2C1=O | binding, competition with immobilised ligand | 0.1 µM | 81
CN(C)c1nccc(-c2cnc3ncccn23)n1 | binding | 1 µM | 0
CNC(=O)Nc1ccc2c(c1)[C@@]1(CC2)OC(=O)N(CC(=O)N(Cc2ccc(F)cc2)[C@@H](C)C(F)(F)F)C1=O | cell-free assay, competition with immobilised ligand | 1 µM | 98
C[C@H]1CCN(c2nccc(-c3cnn4ncccc34)n2)C1 | binding | 1 µM | 94
O=C(Nc1ccc(Oc2ccc(F)cc2)cc1)N1CCc2ncccc2[C@H]1c1ccc(F)cc1 | cell-free assay, competition with immobilised ligand | 1 µM | 100
CN(CCCC(F)(F)F)c1nccc(-c2cnn3ncccc23)n1 | binding | 1 µM | 99
CCN1CCN(Cc2ccc(C(=O)Nc3ccc(C)c(Oc4ccc5c(c4)CC(=O)N5)c3)cc2C(F)(F)F)CC1 | binding, competition with immobilised ligand | 1 µM | 80
O=C(NCCCN1CCOCC1)c1ccc(Nc2nccc(-c3cc4ccccc4s3)n2)cc1 | binding, competition with immobilised ligand | 1 µM | 93
CS(=O)(=O)NCC[C@H](NC(=O)c1cncc2c1cnn2-c1ccc(F)cc1)c1ccnc(S(C)(=O)=O)c1 | cell-free assay, competition with immobilised ligand | 1 µM | 100
O=C(NCCCN1CCOCC1)c1ccc(Nc2ncc(Cl)c(-c3ccc(Cl)s3)n2)cc1 | binding, competition with immobilised ligand | 1 µM | 80
COc1cnc(Nc2cccc(S(N)(=O)=O)c2)nc1N1CCN(c2ccccc2)C(=O)C1 | binding, competition with immobilised ligand | 1 µM | 100
CNCc1ccccc1-c1csc([C@H](C)Nc2nc(C)nc3cc(OC)c(OC)cc23)c1 | cell-free assay, competition with immobilised ligand | 1 µM | 100
N[C@H]1CCN(c2nccc(-c3cnn4ncccc34)n2)C1 | binding | 1 µM | 84
